Screens deposited in PubChem BioAssay by The Scripps Research Institute Molecular Screening Center.
The list is not random: actives were taken first. Their share in the collection is about 3.9%.
CHRM1 antagonist: human M1 muscarinic receptor antagonists, primary screen, CHO-K1 cells, Fluo-8 calcium fluorescence, 1536-well; Muscarinic acetylcholine receptor M1 (Homo sapiens), P11229; CHO-K1 hM1, ACh EC80 antagonist; inhibition, % at 3 µM; actives 1.3% (n = 360,000); AID 588852, 2011;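 active = percent inhibition above its own plate's cutoff, namely the mean of that plate's compound wells plus 3 SD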;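 also: peak over basal fluorescence ratio during 140 s after agonist addition; 0% = ACh EC80 plus DMSO and 100% = DMSO alone without agonist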
m5-HT2A agonist: mouse Htr2a agonists via beta-arrestin recruitment, primary screen, cell-based, luminescence; CHO-K1 mHTR2A beta-arrestin complementation; percent of 30 µM serotonin response; activation, % at 7.6 µM; actives 0.66% (n = 360,000); AID 624169, 2012;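 active = activation above a run cutoff, the mean activation of all tested compounds plus 3 SD, cut at about 14% in these data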;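 also: 0% = plate median of compound wells and 100% = 30 µM serotonin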
M1 PAM: human M1 muscarinic receptor positive allosteric modulators, primary screen, CHO-K1 cells, Fluo-8 calcium fluorescence, 1536-well | Muscarinic acetylcholine receptor M1 (Homo sapiens), P11229 | CHO-K1 hM1, ACh EC20; 0% = ACh EC20, 100% = maximal ACh | activation, % at 3 µM | actives 0.088% (n = 360,000); in the data active = activation above about 19%, passing the limit was not always enough
TAAR1 antag: human TAAR1 antagonists, primary screen, Fluo-8 calcium fluorescence, CHO RD-HGA16 cells; Trace amine-associated receptor 1 (Homo sapiens), Q96RJ0; antagonist; inhibition, % at 3 µM; actives 1.5% (n = 360,000);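 active = inhibition above a per-plate cutoff, the mean inhibition of test compounds on that plate plus 3 SD, cut at about 49% in these data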;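 also: 0% = DMSO plus EC80 beta-PEA response and 100% = DMSO alone without agonist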
Target sequence (Q96RJ0 whole entry, looked up): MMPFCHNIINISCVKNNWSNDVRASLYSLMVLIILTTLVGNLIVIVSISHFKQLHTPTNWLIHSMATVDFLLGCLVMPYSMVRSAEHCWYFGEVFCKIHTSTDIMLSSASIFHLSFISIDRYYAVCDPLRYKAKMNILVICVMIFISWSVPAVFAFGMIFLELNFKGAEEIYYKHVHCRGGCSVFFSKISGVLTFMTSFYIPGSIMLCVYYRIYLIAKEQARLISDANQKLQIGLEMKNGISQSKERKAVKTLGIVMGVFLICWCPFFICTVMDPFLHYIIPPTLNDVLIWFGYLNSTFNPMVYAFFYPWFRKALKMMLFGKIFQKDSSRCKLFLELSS
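Assay system: RD-HGA16 CHO cells with stable hTAAR1 and Gα16 / Reagent: EC80 β-phenethylamine stimulus / Doses: 3 µM, single point / Timing: dye loading 75 min at 37 °C, then 30 min room temperature / Measured by: Fluo-8 intracellular calcium dye fluorescence, real-time kinetic reads / Controls: vehicle wells and EC80 agonist wells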
CHRM1 agonist: human M1 muscarinic receptor agonists, primary screen, Fluo-8 calcium fluorescence, CHO-K1 cells, HTS. Muscarinic acetylcholine receptor M1 (Homo sapiens), P11229. CHO-K1 hM1, agonist mode; 0% DMSO, 100% acetylcholine EC100. activation, % at 3 µM. actives 0.33% (n = 360,000);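 active = activation above the run's mean compound activation plus 3 SD, cut at about 16% in these data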;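 also: peak over basal fluorescence ratio within a 140 s kinetic read after compound addition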
TAAR1 agonist: human TAAR1 agonists, primary screen, Fluo-8 calcium fluorescence, CHO RD-HGA16 cells | vehicle wells 0%, saturating PEA agonist 100% | AID 624467, 2012 | Trace amine-associated receptor 1 (Homo sapiens), Q96RJ0 | actives 0.99% (n = 360,000) | activation, % at 3 µM;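 active = activation above the mean activation of all test compounds in the run plus 3 SD, cut at about 38% in these data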
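System: CHO RD-HGA16 cells carrying human TAAR1 plus Gα16; Incubation: 17-24 h seeding, 75 min 37 °C dye, 30 min RT; Measured by: Fluo-8 fluorescence, 5 s baseline then 140 s kinetic read; Control set: DMSO and PEA EC100; Replication: single well for each compound.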
TAAR1 nonsel count: nonselective antagonists in TAAR1 counter-screen cells, counter-screen for hTAAR1 antagonist project, cell-based, fluorescence, calcium; shares compounds with TAAR1 antag; counterscreen cell line, antagonist mode; inhibition, % at 3 µM; actives 77% (n = 2,400); AID 651780, 2012; in the data active = inhibition above about 22%;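 also: CHO-Ga16 host cells stimulated with ATP at an EC80 level; 0% = agonist EC80 plus vehicle and 100% = vehicle without agonist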
TAAR1 ant conf: human TAAR1 antagonists, retest of hits, confirmation, cell-based, fluorescence; shares compounds with TAAR1 antag; TAAR1-expressing cells, fluorescence antagonist read-out; inhibition, % at 3 µM; actives 40% (n = 2,400); in the data active = inhibition above about 49%;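 also: CHO-Ga16 host cells challenged with agonist PEA near its EC80; 0% = agonist at EC80 plus vehicle and 100% = vehicle with no agonist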
Ga16 ag counter: calcium activation in Ga16-expressing cells, counter-screen for TAAR1 antagonist project, cell-based, fluorescence. shares compounds with TAAR1 antag. agonist counterscreen. activation, % at 3 µM. actives 18% (n = 2,400). AID 651953, 2012; in the data active = activation above about 12%;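 also: 0% = vehicle wells and 100% = saturating stimulus response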
TAAR1 ag counter: TAAR1 activation by candidate antagonists – cell-based, fluorescence, counter-screen for TAAR1 antagonist project. actives 2% (n = 2,400). hTAAR1 cell line, agonist mode. shares compounds with TAAR1 antag. activation, % at 3 µM. AID 651955, 2012; in the data active = activation above about 37%;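 also: CHO cells stably expressing TAAR1 with calcium dye readout; 0% = DMSO vehicle and 100% = full agonist response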
An asterisk follows results filed as active; x = not tested or not shown.

SMILES	CHRM1 antagonist	m5-HT2A agonist	M1 PAM	TAAR1 antag	CHRM1 agonist	TAAR1 agonist	TAAR1 nonsel count	TAAR1 ant conf	Ga16 ag counter	TAAR1 ag counter
COC(=O)C1=C(C)N(Cc2ccccc2C(F)(F)F)C(=NCc2ccc(C(F)(F)F)cc2)NC1c1ccccc1 (configuration not stated)	x	x	x	-16	x	3	x	x	x	x
O=C(CCc1nc2ccccc2[nH]c1=O)N/N=C/c1ccccc1	-3	0	3	0	-6	16	x	x	x	x
COc1ccc2[nH]c(=O)c(CN(c3ccccc3)S(=O)(=O)c3ccccc3)cc2c1	3	7	-1	52*	-1	9	26*	52*	7	16
COC(=O)c1cccnc1-n1c(=O)c2cccnc2n(CC(=O)Nc2ccc(Br)cc2)c1=O	-17	2	15	-1	6	4	x	x	x	x
O=C(NC(CCl)c1ccccc1)c1ccc(Cl)cc1 (configuration not stated)	3	-2	6	1	-5	9	x	x	x	x
CC(C)C(NC(=O)c1ccccc1)C(=O)N1CCN(C/C=C/c2ccccc2)CC1 (configuration not stated)	5	-11	-6	-13	-3	1	x	x	x	x
O=C(/C=C/c1ccncc1)c1ccc2c(c1)OCCO2	-1	5	0	10	-7	10	x	x	x	x
O=C(N=Nc1c(O)[nH]c2ccccc12)c1cccc(S(=O)(=O)Nc2ccccc2Cl)c1	-4	-2	3	56*	-6	10	24*	42	5	0
CC(C)NC(=O)c1sc2nc(-c3cccs3)cc(-c3cccs3)c2c1N	x	x	x	8	x	6	x	x	x	x
CCCn1c(CN2CCN(C)CC2)nc2ccccc21	21	-3	-15	11	-8	4	x	x	x	x
Cc1c(NC(=O)COC(=O)c2cc(-c3cccc4ccccc34)nc3ccccc23)c(=O)n(-c2ccccc2)n1C	-8	-1	6	19	-8	0	x	x	x	x
Cc1onc(-c2ccccc2)c1C(=O)NCCc1ccncc1	-15	-9	16	1	0	2	x	x	x	x
O=C(Nc1ccc(-c2cn3ccsc3n2)cc1)C1COc2ccccc2O1 (configuration not stated)	-12	-3	-8	60*	4	24	38*	56*	15*	11
Cc1ccc(CNC(=O)c2ccc(N3CCC4(CC3)CC(c3cccc(Br)c3)=NO4)c(N)c2)cc1	12	0	-7	8	-7	7	x	x	x	x
CCC(C)Sc1cc(-c2nc3ccccn3c2NC2CCCCC2)ccc1OC (configuration not stated)	28	-13	-18	79*	-7	4	42*	63*	8	13
CCCCOc1cccc2c(=O)n(CC(=O)Nc3ccc4c(c3)OCCO4)ccc12	-4	1	3	71*	-5	21	43*	88*	13*	28
CCC1CN(C(=O)N2CCC(C(=O)NCCc3ccc(OC)cc3OC)CC2)c2ccccc2O1 (configuration not stated)	15	3	-4	56*	2	13	35*	54*	10	14
O=C(CN1C(=O)COc2ccc(Cl)cc21)Nc1ccccn1	-23	5	14	-18	-2	1	x	x	x	x
COCCOC(=O)N1CCCCC1c1cc(C(=O)Nc2cccc3c2CCCC3)no1 (configuration not stated)	-15	-4	12	-11	-6	6	x	x	x	x
Cc1cc(C)cc(-n2c(C)cc(C(=S)N3CCOCC3)c2C)c1	-9	8	16	4	-6	-4	x	x	x	x
Cc1cccc(N2CCN(S(=O)(=O)c3ccc4[nH]c(=O)ccc4c3)CC2)c1C	25	-1	-15	61*	1	11	35*	38	11	10
CC(OC(=O)c1cnccn1)C(=O)Nc1nc(-c2cccc([N+](=O)[O-])c2)cs1 (configuration not stated)	9	5	-2	52*	-2	17	24*	27	7	4
Cc1cc(C)c(C)c(S(=O)(=O)N2CCC(C(=O)N(C)Cc3nc4ccccc4c(=O)[nH]3)CC2)c1C	-1	7	10	59*	-1	34	28*	43	8	12
CC(=O)C1=NN(c2ccc(Cl)cc2)C(c2ccc3c(c2)OCO3)N(C(C)=O)N1C (configuration not stated)	3	-3	-3	-58	-7	4	x	x	x	x
CCO[C@@H]1OC(C(=O)Nc2ccccc2)=C[C@H](c2ccc3c(c2)OCO3)[C@H]1CCCO	9	-3	-12	49*	-6	19	19	25	6	7
SMILES	CHRM1 antagonist	m5-HT2A agonist	M1 PAM	TAAR1 antag	CHRM1 agonist	TAAR1 agonist	TAAR1 nonsel count	TAAR1 ant conf	Ga16 ag counter	TAAR1 ag counter
COc1ccc(-c2nc3ccccn3c2NCc2ccc3c(c2)OCO3)cc1	13	-3	-9	44	-1	16	x	x	x	x
Cc1ccc(NC(=O)c2ccc(CSc3nnc(C)s3)cc2)cc1	-5	-3	5	24	-2	18	x	x	x	x
CC(=O)C[C@H](O)CC(=O)[C@H]1OC(=O)CCCCCCc2ccccc21	3	-1	0	-28	-2	9	x	x	x	x
COc1ccc(Br)cc1S(=O)(=O)N1CCCc2ccccc21	-17	-5	14	-12	-5	-1	x	x	x	x
O=C1NCN(c2ccccc2)C12CCN(CCCC(c1ccc(F)cc1)c1ccc(F)cc1)CC2	-18	-4	-7	78*	-3	37	47*	48	20*	35
COc1ccccc1N(CC(=O)NCCSCc1ccc(C)cc1)S(=O)(=O)c1ccccc1	19	-8	-7	84*	-2	1	27*	51*	4	1
Cc1c(C(=O)NCc2ccccc2)sc(=O)n1Cc1ccccc1F	-3	-2	1	12	-8	1	x	x	x	x
